Test results: ChEMBL document CHEMBL1155130, “Selective angiotensin II AT2 receptor agonists: Benzamide structure-activity relationships” (Bioorg Med Chem, 2008)
The source made the active and inactive calls. The calls are words filed in the database; no cut-off is given here.

What was measured:
[1] = biological target: T1, Type-1 angiotensin II receptor A (Rattus norvegicus, UniProt P25095); experiment: Displacement of [125]Ang2 from AT1 receptor in rat liver membrane; type: cell membranes
T1 sequence (P25095 whole entry): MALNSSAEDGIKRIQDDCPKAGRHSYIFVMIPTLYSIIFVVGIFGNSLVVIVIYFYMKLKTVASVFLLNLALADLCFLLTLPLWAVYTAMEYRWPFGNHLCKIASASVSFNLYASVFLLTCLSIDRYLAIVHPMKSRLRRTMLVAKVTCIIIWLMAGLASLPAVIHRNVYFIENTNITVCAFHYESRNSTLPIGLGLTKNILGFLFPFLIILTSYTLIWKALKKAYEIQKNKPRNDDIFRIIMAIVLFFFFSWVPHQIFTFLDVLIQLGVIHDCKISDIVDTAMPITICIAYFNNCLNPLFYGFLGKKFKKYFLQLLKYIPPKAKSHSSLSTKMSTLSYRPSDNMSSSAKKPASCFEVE
Outline: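 Rat liver membranes (5 mg original tissue per tube) incubated with [125I]Ang II (80,000–85,000 cpm, 0.03 nM) and varying test concentrations in 50 mM Tris–HCl pH 7.4, 100 mM NaCl, 10 mM MgCl2, 1 mM EDTA, 0.025% bacitracin, 0.2% BSA; 25 °C, 2 h. GF/B filtration, gamma counting; one-site fit; triplicate.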

[2] = biological target: AT2 receptor (Sus scrofa, UniProt A0A4X1W622); experiment: Displacement of [125]Ang2 from AT2 receptor in pig uterus membrane; type: cell membranes
[3] = tested on: NG108-15; experiment: Effect on cellular morphology of mouse rat hybrid NG108-15 cells assessed as induction of neurite outgrowth; type: functional, cell-based
Outline: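 NG108-15 cells (passage 18–28) grown in DMEM/10% FBS/HAT/gentamycin, 37 °C, 7% CO2. Plated at 3.6 × 10^4 cells per 35 mm dish, dosed daily for 3 days starting 24 h after plating, ± AT2 antagonist PD 123,319 added 30 min before. Phase-contrast micrographs on day 4. Cells with a neurite longer than one cell body counted as % of total (≥290 cells). Three independent experiments, duplicates, mean ± SEM.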

Row | Structure (SMILES) | Ki [1] | Ki [2] | Activity [3]
1 | CCCCOC(=O)NS(=O)(=O)c1ccc(CC(C)C)cc1-c1ccc(Cn2ccnc2)cc1 | > 10000 nM |  | 
2 | CCCCOC(=O)NS(=O)(=O)c1ccc(CC(C)C)cc1-c1ccc(C(=O)N(CC)CC)cc1 | > 10000 nM | 144 nM | 
3 | CCCCOC(=O)NS(=O)(=O)c1sc(CC(C)C)cc1-c1ccc(CN(C)C(C)=O)cc1 | > 10000 nM | 8.8 nM | 
4 | CCCCOC(=O)NS(=O)(=O)c1sc(CC(C)C)cc1-c1ccc(C(=O)N(C)C)cc1 | > 10000 nM | 36.9 nM | 
5 | CCCCOC(=O)NS(=O)(=O)c1ccc(CC(C)C)cc1-c1ccc(Cn2c(CC)nc3c(C)cc(C)nc32)cc1 | 2.1 nM | 0.7 nM | 
6 | CCCCOC(=O)NS(=O)(=O)c1sc(CC(C)C)cc1-c1ccc(CC(=O)N(C)C)cc1 | > 10000 nM | 7 nM | 
7 | CCCCOC(=O)NS(=O)(=O)c1sc(CC(C)C)cc1-c1ccc(C(=O)Nc2nccs2)cc1 | > 10000 nM | 10.9 nM | 
8 | CCCCOC(=O)NS(=O)(=O)c1sc(CC(C)C)cc1-c1ccc(C(=O)N(CC)CC)cc1 | > 10000 nM | 3 nM | Active
9 | CCCCOC(=O)NS(=O)(=O)c1ccc(-c2ccccc2)cc1-c1ccc(C(=O)N(CC)CC)cc1 | > 10000 nM | 52 nM | Active
10 | CCCCOC(=O)NS(=O)(=O)c1cc(CC(C)C)ccc1-c1ccc(C(=O)N(CC)CC)cc1 | > 10000 nM | 122 nM | 
11 | CCCCOC(=O)NS(=O)(=O)c1sc(CC(C)C)cc1-c1ccc(C(N)=O)cc1 | > 10000 nM | 106 nM | 
12 | CCCCOC(=O)NS(=O)(=O)c1cc(Cc2ccccc2)ccc1-c1ccc(C(=O)N(CC)CC)cc1 | > 10000 nM | 300 nM | 
13 | CCCCOC(=O)NS(=O)(=O)c1ccc(Oc2ccccc2)cc1-c1ccc(C(=O)N(CC)CC)cc1 | > 10000 nM | 91.7 nM | 
14 | CCCCOC(=O)NS(=O)(=O)c1sc(CC(C)C)cc1-c1ccc(Cn2ccnc2)cc1 [BULOXIBUTID] | > 10000 nM |  | 
15 | CCCCOC(=O)NS(=O)(=O)c1sc(CC(C)C)cc1-c1ccc(C(=O)NC2CCCCC2)cc1 | > 10000 nM | 6.4 nM | 
16 | CCCCOC(=O)NS(=O)(=O)c1sc(CC(C)C)cc1-c1ccc(C(=O)NCc2ccccc2)cc1 | > 10000 nM | 1 nM | Active
17 | CCCCOC(=O)NS(=O)(=O)c1sc(CC(C)C)cc1-c1ccc(C(=O)NC2CC2)cc1 | > 10000 nM | 10.5 nM | 
18 | CCCCOC(=O)NS(=O)(=O)c1ccc(Cc2ccccc2)cc1-c1ccc(C(=O)N(CC)CC)cc1 | > 10000 nM | 162 nM | 
19 | CCCCOC(=O)NS(=O)(=O)c1sc(CC(C)C)cc1-c1ccc(C(=O)N(C)Cc2ccccc2)cc1 | > 10000 nM | 31.5 nM | 
20 | CCCCOC(=O)NS(=O)(=O)c1sc(CC(C)C)cc1-c1ccc(C(=O)NC(C)C)cc1 | > 10000 nM | 2.6 nM | 
21 | CCCCOC(=O)NS(=O)(=O)c1ccccc1-c1ccc(C(=O)N(CC)CC)cc1 | > 10000 nM | 402 nM | 
22 | CCCCOC(=O)NS(=O)(=O)c1sc(CC(C)C)cc1-c1ccc(C(=O)N2CCCCC2)cc1 | > 10000 nM | 3.2 nM | 
23 | CCCCOC(=O)NS(=O)(=O)c1sc(CC(C)C)cc1-c1ccc(C(=O)N2CCOCC2)cc1 | > 10000 nM | 348 nM | 
24 | CCCCOC(=O)NS(=O)(=O)c1sc(CC(C)C)cc1-c1ccc(C(=O)N2CCCC2)cc1 | > 10000 nM | 6.4 nM | 
25 | CCCCOC(=O)NS(=O)(=O)c1sc(CC(C)C)cc1-c1ccc(Cn2c(CC)nc3c(C)cc(C)nc32)cc1 | 1.1 nM | 2 nM | 
